Reference: ChEMBL document CHEMBL1136634, “Synthesis and photoreactivity of caged blockers for glutamate transporters” (Bioorg Med Chem Lett, 2003)

Experiments:
[1] = Glutamate uptake inhibition assay on glutamate transporters (excitatory amino acid transporters EAAT2) stably expressed on MDCK cells after 5 min U.V irradiation; format: cell-based; details: Canis lupus familiaris, light or radiation study
Summary of the method: (§1)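 Before assay, caged compound in PBS(+) (1 mM CaCl2, 1 mM MgCl2, pH 7.4) was held in 1 mm quartz cuvettes in a dark box and irradiated with a 365 nm UV hand lamp at room temperature. Relative specific uptake came from three experiments, and IC50 was derived.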

[2] = Half-life was determined; format: ADME; details: human
[3] = Glutamate uptake inhibition assay on glutamate transporters (excitatory amino acid transporters EAAT2) stably expressed on MDCK cells after 10 min U.V irradiation; format: cell-based; details: Canis lupus familiaris, light or radiation study; summary of the method: as §1
[4] = Glutamate uptake inhibition assay on glutamate transporters (excitatory amino acid transporters EAAT2) stably expressed on MDCK cells after 1 min U.V irradiation; format: cell-based; details: Canis lupus familiaris, light or radiation study; summary of the method: as §1
[5] = Glutamate uptake inhibition assay on glutamate transporters (excitatory amino acid transporters EAAT2) stably expressed on MDCK cells after 20 min U.V irradiation; format: cell-based; details: Canis lupus familiaris, light or radiation study; summary of the method: as §1
[6] = Glutamate uptake inhibition assay on glutamate transporters (excitatory amino acid transporters EAAT2) stably expressed on MDCK cells before U.V radiation; format: cell-based; details: Canis lupus familiaris
[7] = Glutamate uptake inhibition assay on EAAT2 stably expressed on MDCK cells; format: cell-based, Canis lupus familiaris

Compound | half-life [2] [min] | IC50 [6] [µM] | IC50 ([7]; Canis lupus familiaris, MDCK) [µM] | also measured
N[C@H](C(=O)OCc1cc(=O)oc2cc(OCC(=O)O)ccc12)[C@H](OCc1ccccc1)C(=O)O | 3.7 | 124 | – | IC50 [1]: 8.6 µM; IC50 [3]: 7 µM; IC50 [4]: 24 µM; IC50 [5]: 5.6 µM
COc1ccc2c(COC(=O)[C@@H](N)[C@H](OCc3ccccc3)C(=O)O)cc(=O)oc2c1 | 3.9 | – | 124 | –
N[C@H](C(=O)O)[C@H](OCc1ccccc1)C(=O)O | – | 1.3 | – | –
COc1cc(C(C)OC(=O)[C@@H](N)[C@H](OCc2ccccc2)C(=O)O)c([N+](=O)[O-])cc1OC (stereo in doubt; 3a) | – | – | – | IC50 ([7]; mdck): 103 µM; T1/2 [2]: 57.2 min
COc1cc(C(C)OC(=O)[C@@H](N)[C@H](OCc2ccccc2)C(=O)O)c([N+](=O)[O-])cc1OC (stereo in doubt; 3b) | 45.2 | – | 111 | –
